Assay results: article PMC8897208 (Acta Pharmaceutica Sinica. B, 2021)

Assays:
BXPC-3 cells = test: Western blot of SIRT6 substrates H3K9Ac, H3K18Ac, H3K56Ac; type: cell-based; settings: BXPC-3, indicated doses of JYQ-42 for 24 h
Outline: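 BXPC-3 cells were grown in RPMI1640 and MiaPaCa-2 cells in DMEM, each with 10% FBS and penicillin/streptomycin, at 37 °C under 5% CO2. Both lines were STR-verified. Cells took test compound at 0, 10, 20 or 40 μmol/L for 24 or 48 h and were lysed in 1× SDS loading buffer. Proteins were separated on 12% SDS-PAGE and transferred to PVDF. Blocking used Tris-NaCl pH 7.5 with Tween-20 and 5% milk. Detection was chemiluminescent (HRP), with β-actin as loading control.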

SIRT6 [1] = molecular target: T1, SIRT6 (Homo sapiens, UniProt Q8N6T7); test: In vitro nucleosome deacetylation assay; type: biochemical; settings: Western blot
Outline: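 Nucleosomes were isolated from HeLa cells and deacetylated in vitro by SIRT6 in the presence of NAD+. H3K9Ac and H3K18Ac were detected by Western blot.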

HDAC7 = molecular target: T2, HDAC7 (Homo sapiens, UniProt Q8WUI4); test: HDACs selectivity assay; type: biochemical
T2 sequence (Q8WUI4 1-952): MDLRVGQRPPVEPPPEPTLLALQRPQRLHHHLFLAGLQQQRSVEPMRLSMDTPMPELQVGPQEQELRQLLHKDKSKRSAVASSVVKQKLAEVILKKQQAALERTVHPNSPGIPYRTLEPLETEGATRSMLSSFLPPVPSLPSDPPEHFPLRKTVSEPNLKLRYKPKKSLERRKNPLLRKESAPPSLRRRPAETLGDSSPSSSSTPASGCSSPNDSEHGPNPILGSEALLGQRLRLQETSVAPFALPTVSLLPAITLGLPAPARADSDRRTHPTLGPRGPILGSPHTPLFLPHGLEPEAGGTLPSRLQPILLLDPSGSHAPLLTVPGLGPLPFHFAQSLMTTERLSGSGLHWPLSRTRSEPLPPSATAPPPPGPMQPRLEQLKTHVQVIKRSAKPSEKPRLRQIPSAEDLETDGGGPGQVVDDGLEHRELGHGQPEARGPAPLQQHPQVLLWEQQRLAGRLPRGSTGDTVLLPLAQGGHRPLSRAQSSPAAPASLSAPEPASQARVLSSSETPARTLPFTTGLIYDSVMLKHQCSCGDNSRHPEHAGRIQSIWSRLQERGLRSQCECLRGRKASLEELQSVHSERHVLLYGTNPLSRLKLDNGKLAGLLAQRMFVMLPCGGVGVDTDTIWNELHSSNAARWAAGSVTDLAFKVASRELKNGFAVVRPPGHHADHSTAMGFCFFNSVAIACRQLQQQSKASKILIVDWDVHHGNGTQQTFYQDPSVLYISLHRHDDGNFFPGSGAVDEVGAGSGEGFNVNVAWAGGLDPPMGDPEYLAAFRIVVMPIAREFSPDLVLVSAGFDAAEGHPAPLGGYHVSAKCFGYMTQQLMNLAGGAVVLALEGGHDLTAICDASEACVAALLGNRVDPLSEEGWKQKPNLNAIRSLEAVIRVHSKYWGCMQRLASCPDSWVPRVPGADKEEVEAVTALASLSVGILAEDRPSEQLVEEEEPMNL
Outline: (§1)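 Enzyme selectivity panel was run by an outside contract lab to its standard assay protocols. IC50 values came from dose–response fitting of the data points. Each experiment was done independently at least three times.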

SIRT6 [2] = molecular target: T1, SIRT6; test: Biolayer interferometry; type: binding
HDAC2 = HDAC2 (Homo sapiens, UniProt Q92769); test: HDACs selectivity assay; type: biochemical
Outline: as §1

HDAC4 = HDAC4 (Homo sapiens, UniProt P56524); test: HDACs selectivity assay; type: biochemical
Outline: as §1

SIRT1 = molecular target: T3, SIRT1 (Homo sapiens, UniProt Q96EB6); test: HDACs selectivity assay; type: biochemical
T3 sequence (Q96EB6 1-747): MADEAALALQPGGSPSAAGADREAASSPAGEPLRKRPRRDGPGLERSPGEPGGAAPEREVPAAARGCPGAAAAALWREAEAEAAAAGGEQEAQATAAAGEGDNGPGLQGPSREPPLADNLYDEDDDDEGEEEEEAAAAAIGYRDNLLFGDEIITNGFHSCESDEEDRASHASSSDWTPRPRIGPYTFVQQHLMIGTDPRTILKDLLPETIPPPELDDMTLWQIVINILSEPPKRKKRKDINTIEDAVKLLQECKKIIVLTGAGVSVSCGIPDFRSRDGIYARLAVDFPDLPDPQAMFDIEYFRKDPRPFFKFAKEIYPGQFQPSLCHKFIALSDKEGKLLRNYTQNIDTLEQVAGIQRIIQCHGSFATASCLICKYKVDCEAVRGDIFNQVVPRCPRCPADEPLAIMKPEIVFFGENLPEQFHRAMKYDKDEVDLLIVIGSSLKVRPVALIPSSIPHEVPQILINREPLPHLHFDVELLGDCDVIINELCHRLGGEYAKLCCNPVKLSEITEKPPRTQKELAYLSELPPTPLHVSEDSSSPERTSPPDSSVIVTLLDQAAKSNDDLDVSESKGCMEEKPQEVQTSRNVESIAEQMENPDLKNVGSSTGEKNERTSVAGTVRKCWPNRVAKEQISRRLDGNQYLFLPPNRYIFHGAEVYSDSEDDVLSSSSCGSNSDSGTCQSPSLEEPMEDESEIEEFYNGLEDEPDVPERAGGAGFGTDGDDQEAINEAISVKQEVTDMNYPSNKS
Outline: as §1

HDAC9 = HDAC9 (Homo sapiens, UniProt Q9UKV0); test: HDACs selectivity assay; type: biochemical
Outline: as §1

full-length SIRT7 = molecular target: T4, full-length SIRT7 (Homo sapiens, UniProt Q9NRC8); test: Selectivity FDL deacetylation assay; type: biochemical
T4 sequence (Q9NRC8 1-400): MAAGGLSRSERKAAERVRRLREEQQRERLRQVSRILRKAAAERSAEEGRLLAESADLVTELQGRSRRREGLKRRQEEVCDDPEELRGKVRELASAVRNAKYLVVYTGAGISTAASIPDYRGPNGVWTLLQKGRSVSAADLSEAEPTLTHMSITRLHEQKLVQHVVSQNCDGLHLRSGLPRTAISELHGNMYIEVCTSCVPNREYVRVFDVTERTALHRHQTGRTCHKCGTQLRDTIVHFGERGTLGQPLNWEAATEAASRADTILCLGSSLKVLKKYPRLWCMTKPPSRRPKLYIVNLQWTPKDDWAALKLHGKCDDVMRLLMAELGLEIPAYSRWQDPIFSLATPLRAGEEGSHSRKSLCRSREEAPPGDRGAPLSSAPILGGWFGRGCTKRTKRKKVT

MiaPaCa-2 cells = test: Proliferation assay; type: cell-based; settings: MiaPaCa-2, up to 20 μmol/L, 48 h, CCK-8

T1 sequence (Q8N6T7 whole entry): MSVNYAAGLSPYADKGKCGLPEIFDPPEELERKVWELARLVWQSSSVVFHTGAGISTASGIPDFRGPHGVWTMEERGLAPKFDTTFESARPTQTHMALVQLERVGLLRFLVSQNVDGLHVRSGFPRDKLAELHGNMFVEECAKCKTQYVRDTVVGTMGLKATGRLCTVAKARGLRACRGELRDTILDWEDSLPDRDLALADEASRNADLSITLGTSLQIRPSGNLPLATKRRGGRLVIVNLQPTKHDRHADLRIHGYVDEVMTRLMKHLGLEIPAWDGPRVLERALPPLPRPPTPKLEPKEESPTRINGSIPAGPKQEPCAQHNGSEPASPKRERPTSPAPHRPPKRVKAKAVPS
Chain of HDAC9 (Q9UKV0 whole entry): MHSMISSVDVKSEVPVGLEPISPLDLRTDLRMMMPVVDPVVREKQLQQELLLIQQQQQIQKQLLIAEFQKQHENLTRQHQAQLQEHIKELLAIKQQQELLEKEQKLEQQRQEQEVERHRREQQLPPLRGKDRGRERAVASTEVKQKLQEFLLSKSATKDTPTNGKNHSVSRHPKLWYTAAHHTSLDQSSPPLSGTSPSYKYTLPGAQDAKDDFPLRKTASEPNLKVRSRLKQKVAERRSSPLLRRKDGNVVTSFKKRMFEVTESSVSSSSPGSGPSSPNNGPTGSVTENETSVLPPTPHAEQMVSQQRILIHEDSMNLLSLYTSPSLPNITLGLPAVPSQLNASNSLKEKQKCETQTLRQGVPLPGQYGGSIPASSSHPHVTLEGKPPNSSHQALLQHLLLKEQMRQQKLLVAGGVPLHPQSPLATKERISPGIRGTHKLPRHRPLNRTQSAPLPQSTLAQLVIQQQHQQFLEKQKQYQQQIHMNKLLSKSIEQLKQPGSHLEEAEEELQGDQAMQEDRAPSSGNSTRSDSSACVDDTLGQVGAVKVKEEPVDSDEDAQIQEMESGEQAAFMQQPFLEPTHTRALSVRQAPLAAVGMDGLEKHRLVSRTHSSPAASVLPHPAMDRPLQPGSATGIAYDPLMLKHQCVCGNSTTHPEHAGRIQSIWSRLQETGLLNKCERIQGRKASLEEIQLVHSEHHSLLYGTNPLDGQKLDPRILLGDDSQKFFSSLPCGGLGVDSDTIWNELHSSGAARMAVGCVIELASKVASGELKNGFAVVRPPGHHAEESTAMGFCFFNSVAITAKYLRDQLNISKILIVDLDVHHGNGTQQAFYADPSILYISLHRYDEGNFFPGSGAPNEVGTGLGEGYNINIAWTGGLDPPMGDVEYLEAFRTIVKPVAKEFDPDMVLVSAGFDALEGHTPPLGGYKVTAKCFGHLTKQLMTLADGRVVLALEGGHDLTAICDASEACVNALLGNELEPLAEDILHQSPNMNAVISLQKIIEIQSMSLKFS
Chain of HDAC2 (Q92769 whole entry): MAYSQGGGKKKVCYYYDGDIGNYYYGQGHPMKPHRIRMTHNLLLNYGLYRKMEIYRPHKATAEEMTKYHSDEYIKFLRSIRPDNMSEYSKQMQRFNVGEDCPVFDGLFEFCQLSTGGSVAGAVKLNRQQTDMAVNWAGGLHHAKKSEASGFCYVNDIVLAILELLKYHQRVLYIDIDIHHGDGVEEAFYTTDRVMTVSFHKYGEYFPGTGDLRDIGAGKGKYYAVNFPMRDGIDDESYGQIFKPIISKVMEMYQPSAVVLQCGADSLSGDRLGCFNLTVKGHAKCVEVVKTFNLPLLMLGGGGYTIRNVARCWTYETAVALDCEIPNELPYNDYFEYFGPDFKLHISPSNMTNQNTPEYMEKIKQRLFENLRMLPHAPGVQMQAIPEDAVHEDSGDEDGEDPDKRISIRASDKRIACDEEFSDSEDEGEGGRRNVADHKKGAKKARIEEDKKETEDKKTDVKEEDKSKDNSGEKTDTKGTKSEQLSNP
Chain of HDAC4 (P56524 whole entry): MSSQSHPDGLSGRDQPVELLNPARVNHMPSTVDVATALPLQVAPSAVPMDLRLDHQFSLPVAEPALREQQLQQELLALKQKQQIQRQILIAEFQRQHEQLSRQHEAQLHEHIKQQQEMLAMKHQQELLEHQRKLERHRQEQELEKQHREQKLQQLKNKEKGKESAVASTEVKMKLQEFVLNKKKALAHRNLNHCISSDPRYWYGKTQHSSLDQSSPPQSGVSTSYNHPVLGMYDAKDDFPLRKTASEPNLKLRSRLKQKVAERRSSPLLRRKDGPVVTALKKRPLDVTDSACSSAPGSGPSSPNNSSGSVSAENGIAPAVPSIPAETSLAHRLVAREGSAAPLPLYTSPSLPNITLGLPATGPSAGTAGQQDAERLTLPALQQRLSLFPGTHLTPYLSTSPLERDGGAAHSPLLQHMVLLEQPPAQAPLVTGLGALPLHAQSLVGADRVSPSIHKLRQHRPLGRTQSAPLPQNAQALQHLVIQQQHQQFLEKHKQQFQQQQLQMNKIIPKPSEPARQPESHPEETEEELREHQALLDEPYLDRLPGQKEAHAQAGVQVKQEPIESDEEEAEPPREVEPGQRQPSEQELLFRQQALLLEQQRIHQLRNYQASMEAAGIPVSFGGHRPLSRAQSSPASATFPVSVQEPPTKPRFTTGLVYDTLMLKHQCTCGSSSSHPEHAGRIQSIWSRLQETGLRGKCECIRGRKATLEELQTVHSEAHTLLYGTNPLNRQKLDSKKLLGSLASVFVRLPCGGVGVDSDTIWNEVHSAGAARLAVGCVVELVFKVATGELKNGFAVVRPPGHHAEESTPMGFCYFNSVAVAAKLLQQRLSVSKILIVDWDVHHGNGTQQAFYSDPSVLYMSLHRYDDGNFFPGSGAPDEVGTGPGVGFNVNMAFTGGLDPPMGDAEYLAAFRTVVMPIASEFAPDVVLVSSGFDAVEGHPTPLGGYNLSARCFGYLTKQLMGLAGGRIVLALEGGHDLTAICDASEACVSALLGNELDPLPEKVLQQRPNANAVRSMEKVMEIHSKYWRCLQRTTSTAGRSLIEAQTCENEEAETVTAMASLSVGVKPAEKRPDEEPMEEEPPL

inhibition of SIRT6 deacetylase activity on nucleosomes (SIRT6 [1]; 1 μmol/L): completely/totally inhibited
IC50 (HDAC7): > 100 µM
Kd (SIRT6 [2]): 13.2 µM
IC50 (HDAC2): > 100 µM
IC50 (HDAC4): > 100 µM
IC50 (SIRT1): > 100 µM
IC50 (HDAC9): > 100 µM
IC50 (full-length SIRT7): > 100 µM
SMILES: Nc1nonc1-n1cc(C(=O)N/N=C/c2cc(Cl)cc(C(F)(F)F)c2)nn1 [JYQ-42]
levels of H3K9Ac, H3K18Ac and H3K56Ac (BXPC-3 cells): increased the levels of H3K9Ac, H3K18Ac and H3K56Ac in a dose-dependent manner
inhibition of SIRT6 deacetylase activity on nucleosomes (SIRT6 [1]; 0.5 μmol/L): inhibit the deacetylase activity of SIRT6 significantly
cell growth (MiaPaCa-2 cells): no significant impact on cell growth
